According to ChEMBL document CHEMBL1123516, “Substituted 1,3,4-thiadiazoles with anticonvulsant activity. 1. Hydrazines” (J Med Chem, 1986):

Columns and labels:
Mus musculus [1] = assay: Anticonvulsant activity tested by maximal electroshock test (MES) in mouse after 1 hr of administration; assay type: functional
Summary of the method: (§1)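 Male BKW mice (LACA origin), 18-22 g, dosed ip or po with compound dissolved or suspended in 2% Tween 80 in distilled water. Readout was block of hind limb tonic seizure. ED50 was derived by probit analysis using the computerized Bliss method.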

Mus musculus [2] = assay: Anticonvulsant activity tested by maximal metrazole seizure (MMS) test in mouse after 1 hr of administration; assay type: functional
Summary of the method: (§2)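 Male BKW mice, 18-22 g, dosed orally with compound in 2% Tween 80/water. Metrazol 120 mg/kg ip was given 1 h after dosing. ED50 for block of hind limb tonic seizure was derived by Bliss probit analysis.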

[3] = Neurotoxicity by performing a rotarod test in mouse after 1 hr of administration; assay type: toxicity, organism-based; settings: in vivo
Summary of the method: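 Male BKW mice, 18-22 g, were pre-trained on a rotorod turning at 16 rpm (3 cm drum). They were dosed ip or po in 2% Tween 80/water and tested at timed intervals. TD50, the dose at which 50% fell off the rod, was derived by probit analysis.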

Rattus norvegicus [4] = assay: Maximum percent fall in mean arterial blood pressure was evaluated by injecting 100 mg/kg perorally in DOCA hypertensive rats; assay type: functional; settings: route oral
[5] = Effect of compound on mouse motor performance was tested by performing a rotarod test after 1 hr of peroral administration; assay type: ADME, organism-based; settings: in vivo, po
Summary of the method: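 Male BKW mice (LACA origin, 18-22 g) were pre-trained on a rotorod at 16 rpm with a 3 cm drum. Compound was given orally in 2% Tween 80 in water, and mice were tested 1 h later. TD50 was the dose at which 50% fell off, derived by probit analysis.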

[6] = Protective index (rat) was from the ratio of plasma concentration at which side effects occur by plasma concentration at which anticonvulsant activity occur.; assay type: functional
Summary of the method: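 Rat plasma drug concentration at rotorod impairment was divided by the plasma concentration at MES anticonvulsant activity. Both were measured by HPLC-UV in plasma from dosed rats.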

Rattus norvegicus [7] = assay: Inhibition of hind limb tonus was tested by maximal metrazole seizure test after 4 hr of peroral administration; assay type: functional; settings: Hindlimb, po
Rattus norvegicus [8] = assay: Inhibition of hind limb tonus was tested by maximal metrazole seizure test after 1 hr of peroral administration of compound; assay type: functional; settings: Hindlimb, po
Mus musculus [9] = assay: Inhibition of hind limb tonus was tested at time of peak effect by maximal metrazole seizure (MMS) test administered intraperitoneally in mouse; assay type: organism-based; settings: Hindlimb, ip
Summary of the method: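 Male BKW mice (18-22 g) received compound intraperitoneally in 2% aqueous Tween 80 and were challenged with metrazol 120 mg/kg ip at the time of peak effect. ED50 for block of hind limb tonic seizure in 50% of mice was obtained by probit analysis.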

Rattus norvegicus [10] = assay: Inhibition of hind limb tonus was tested by maximal electroshock test (MES) in rat after 4 hr of peroral administration; assay type: functional; settings: Hindlimb, po
Rattus norvegicus [11] = assay: Inhibition of hind limb tonus was tested by maximal electroshock test (MES) in rat after 1 hr of peroral administration; assay type: functional; settings: Hindlimb, po
[12] = Effect of compound on mouse motor performance was tested by rotarod test administered intraperitoneally; assay type: ADME, organism-based; settings: in vivo, ip
Summary of the method: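 Male BKW mice (18-22 g) were pre-trained on a 16 rpm rotorod with a 3 cm drum. Drug was injected intraperitoneally as a solution or suspension in 2% aqueous Tween 80, and mice were tested at the time of peak effect. TD50 was the dose making 50% of trained animals fall off, calculated by probit analysis.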

Mus musculus [13] = assay: Inhibition of hind limb tonus was tested at time of peak effect by maximal electroshock test (MES) in mouse on intraperitoneal administration of compound; assay type: functional; settings: Hindlimb, ip; summary of the method: as §1
Mus musculus [14] = assay: Inhibition of hind limb tonus was tested by maximal metrazole seizure (MMS) test in mouse after 1 hr of peroral administration; assay type: functional; settings: Hindlimb, po; summary of the method: as §2
Mus musculus [15] = assay: Inhibition of hind limb tonus was tested by maximal electroshock test (MES) in mouse after 1 hr of peroral administration of compound; assay type: functional; settings: Hindlimb, po; summary of the method: as §1
Rattus norvegicus [16] = assay: Inhibition of hind limb tonus was tested at time of peak effect by maximal electroshock test (MES) in rat on intraperitoneal administration of compound; assay type: functional; settings: Hindlimb, ip
Summary of the method: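 Rats received compound intraperitoneally and were tested at the time of peak effect. ED50 was the dose blocking hind limb tonic seizure in 50% of animals, derived by probit analysis using the Bliss computerized method (Finney).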

Row | SMILES | ED50 (Mus musculus [1]) [mg/kg] | ED50 (Mus musculus [2]) [mg/kg] | TD50 at 1 h [3] [mg/kg] | also measured
1 | CCCCCCOc1ccccc1-c1nnc(NNc2ccccc2)s1.Cl | > 100 | > 100 |  | 
2 | NN(c1ccccc1)c1nnc(-c2ccccc2Cl)s1 | > 100 | > 100 |  | 
3 | NN(CCc1ccccc1)c1nnc(-c2ccccc2Cl)s1 | > 100 | ~200 |  | 
4 | CC(C)N(N)c1nnc(-c2ccccc2-c2ccccc2)s1 | > 100 | > 100 |  | 
5 | Cc1ccccc1-c1nnc(N(N)Cc2ccccc2)s1 | 27 | 44 | > 200 | 
6 | CNN(c1nnc(-c2ccccc2C)s1)C(C)C.Cl | > 100 | > 100 |  | 
7 | CNN(C)c1nnc(-c2ccccc2Cl)s1 | 43 | 25 | 106 | 
8 | Cc1ccccc1-c1nnc(NNC(c2ccccc2)c2ccccc2)s1 | > 200 | > 100 |  | 
9 | Cc1ccccc1-c1nnc(NNC(C)C)s1 | 83 | 54 | 449 | 
10 | CC(C)NN(C)c1nnc(-c2ccccc2-c2ccccc2)s1.Cl | 55 | 66 |  | 
11 | Cl.NNc1nnc(-c2ccccc2Cl)s1 | 70 | 25 | > 568 | Decrease in blood pressure (Rattus norvegicus [4]): 21%
12 | Cc1ccccc1-c1nnc(NN(C)C(C)C)s1 | 140 | > 100 |  | 
13 | CN(N)c1nnc(-c2ccccc2Cc2ccccc2)s1.Cl | 50 | 54 |  | 
14 | CCC1(c2ccccc2)C(=O)NC(=O)NC1=O [PHENOBARBITAL] |  |  |  | TD50 at 1 h [5]: 68 mg/kg; PI [6]: 2.42; ED50 (Rattus norvegicus [7]): 5 mg/kg; ED50 (Rattus norvegicus [8]): 4 mg/kg; ED50 (Mus musculus [9]): 6 mg/kg; ED50 (Rattus norvegicus [10]): 3 mg/kg; ED50 (Rattus norvegicus [11]): 9 mg/kg; TD50 [12]: 86 mg/kg; ED50 (Mus musculus [13]): 18 mg/kg; ED50 (Mus musculus [14]): 4 mg/kg; ED50 (Mus musculus [15]): 12 mg/kg; ED50 (Rattus norvegicus [16]): 3 mg/kg
15 | Clc1ccccc1-c1nnc(NNC2CCCC2)s1 | > 100 | > 100 |  | 
16 | CNNc1nnc(-c2ccccc2C)s1 | > 100 | > 100 |  | 
17 | Cc1ccccc1-c1nnc(N(N)c2ccccc2)s1 | > 100 | > 100 | > 400 | 

Row | SMILES | ED50 (Mus musculus [1]) [mg/kg] | ED50 (Mus musculus [2]) [mg/kg] | TD50 at 1 h [3] [mg/kg] | also measured
18 | Cl.c1ccc(NNc2nnc(-c3ccccc3-c3ccccc3)s2)cc1 | > 100 | > 100 |  | 
19 | NN(c1ccccc1)c1nnc(-c2ccccc2-c2ccccc2)s1 | > 100 | > 100 |  | 
20 | CC(C)N(c1nnc(-c2ccccc2Cl)s1)N(C)C.Cl | 116 | > 200 |  | 
21 | CN(N)c1nnc(-c2ccccc2Cl)s1.Cl | 20 | 41 | 136 | 
22 | CCNN(Cc1ccccc1)c1nnc(-c2ccccc2C)s1.Cl | > 100 | > 100 |  | 
23 | Cc1ccccc1-c1nnc(NN)s1.Cl | > 100 | 30 | 55 | Decrease in blood pressure (Rattus norvegicus [4]): 63%
24 | CN(Nc1ccccc1)c1nnc(-c2ccccc2Cl)s1 | > 100 | > 100 |  | 
25 | CNN(Cc1ccccc1)c1nnc(-c2ccccc2C)s1.Cl | 109 | 93 | 341 | 
26 | CN(N)c1nnc(CCc2ccccc2)s1.Cl | 51 | 49 | 317 | 
27 | Cl.NNc1nnc(-c2ccc(-c3ccccc3)cc2)s1 | > 200 |  |  | 
28 | CCCCCCOc1ccccc1-c1nnc(N(C)NC(C)C)s1.Cl | 97 | 56 |  | 
29 | CC(C)NN(C)c1nnc(-c2ccccc2Cl)s1.Cl | 16 | 30 | 71 | 
30 | Cc1ccccc1-c1nnc(N(C)N)s1.Cl | 75 | 41 | 108 | Decrease in blood pressure (Rattus norvegicus [4]): 29%
31 | Cc1ccccc1-c1nnc(NNC2CCCC2)s1.Cl | > 100 | > 100 |  | 
32 | CN(NC1CCCC1)c1nnc(-c2ccccc2Cl)s1.Cl | 106 | > 100 |  | 
33 | CN(N)c1nnc(-c2ccccc2Sc2ccccc2)s1.Cl | 43 | 27 |  | 
